Only some compounds are listed: those with a hit (about 2.3% of all), similar ones and a draw of the others.
TRPC4 block: inhibitors of mouse TRPC4 channel; HEK293 TRPC4beta/mu-opioid, DAMGO-evoked Fluo4 calcium flux; active compounds read low; B-score at 10 µM; AID 2247; Q9QUQ5; actives 0.39% (n = 300,000);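 active = B-score over 3 SD under the library average, no early fluorescence shift, positive overall ratio signal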
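Assay system: HEK293 cells with stable TRPC4beta plus mu-opioid receptor expression. Dosing: single dose. Measured by: Fluo4 Ca2+ flux fluorescence. Also added: DAMGO in two steps, submaximal then maximal. Read-out: B score from integrated Fluo4 fluorescence ratio.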
TRPC4 act: opens the mouse TRPC4 cation channel; HEK293 TRPC4beta/mu-opioid, Fluo4 calcium fluorescence; active compounds read high; actives 0.49% (n = 310,000); B-score at 10 µM; Q9QUQ5;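 active = B-score above 5 SD of library B-scores, and initial fluorescence ratio not above library mean plus 5 SD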;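 also: positive B-score marks a calcium rise read as TRPC4 activation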
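Technique: kinetic Fluo4 calcium fluorescence; Test system: TRPC4beta and mu-opioid receptor HEK293 stable cells; Measure: B-scored integrated calcium fluorescence ratio; Benchmarks: low control buffer alone, high control maximal DAMGO; Schedule: 45 min room-temperature Fluo4 loading, 110 s read.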
TRPC6 act: activators of mouse TRPC6 channel; B-score at 10 µM; AID 2550; actives 0.13% (n = 310,000); HEK293-TRPC6 membrane potential dye fluorescence; active compounds read high; Q61143;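 active = B-score of the integrated fluorescence ratio above library mean plus 3 SD, and starting fluorescence ratio within library mean plus 5 SD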;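 also: higher score means more depolarization so channel activation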
Target sequence (Q61143 whole entry, looked up): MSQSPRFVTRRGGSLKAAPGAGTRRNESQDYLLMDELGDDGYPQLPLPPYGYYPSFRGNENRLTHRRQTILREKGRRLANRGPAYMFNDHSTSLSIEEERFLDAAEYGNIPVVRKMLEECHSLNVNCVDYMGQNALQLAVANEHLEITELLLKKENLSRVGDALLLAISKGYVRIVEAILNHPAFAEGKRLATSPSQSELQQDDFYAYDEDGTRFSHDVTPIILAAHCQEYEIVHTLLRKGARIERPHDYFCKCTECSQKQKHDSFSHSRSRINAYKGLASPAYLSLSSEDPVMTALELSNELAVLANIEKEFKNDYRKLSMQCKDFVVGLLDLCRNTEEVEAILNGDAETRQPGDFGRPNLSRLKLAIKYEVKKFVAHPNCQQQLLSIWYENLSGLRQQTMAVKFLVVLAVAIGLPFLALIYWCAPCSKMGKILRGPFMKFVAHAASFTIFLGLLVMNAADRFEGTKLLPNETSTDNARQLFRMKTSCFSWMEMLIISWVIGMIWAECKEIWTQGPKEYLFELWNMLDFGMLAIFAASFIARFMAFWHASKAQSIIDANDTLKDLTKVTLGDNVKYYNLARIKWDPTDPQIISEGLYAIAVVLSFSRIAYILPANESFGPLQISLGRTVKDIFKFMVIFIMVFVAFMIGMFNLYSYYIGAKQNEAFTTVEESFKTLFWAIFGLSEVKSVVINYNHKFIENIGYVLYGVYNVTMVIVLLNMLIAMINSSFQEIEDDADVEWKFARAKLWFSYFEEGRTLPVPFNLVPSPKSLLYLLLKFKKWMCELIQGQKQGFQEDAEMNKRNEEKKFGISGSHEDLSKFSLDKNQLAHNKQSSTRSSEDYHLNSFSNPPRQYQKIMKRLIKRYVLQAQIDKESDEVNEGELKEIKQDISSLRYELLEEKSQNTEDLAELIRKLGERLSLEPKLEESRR
TRPC4 potent: TRPC4 (mouse) allosteric potentiation; Q9QUQ5; HEK293 TRPC4beta/mu-opioid, DAMGO EC20, Fluo-4 Ca2+ flux; active compounds read high; B-score at 10 µM; actives 0.42% (n = 310,000); AID 2227;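 active = B-score of calcium response area above 5 SD of library B-scores, with initial fluorescence ratio within 5 SD of library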
TRPC6 inhibitor: inhibitors of mouse TRPC6 channel. B-score at 10 µM. actives 1.1% (n = 310,000). Q61143. HEK293-TRPC6, membrane potential dye, ACh-evoked depolarization; active compounds read low;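 active = B-score under library mean minus 3 SD, initial fluorescence not abnormally high, positive integrated signal ratio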;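 also: B-score derived from integrated fluorescence ratio over the kinetic read; more negative B-score means stronger inhibition of depolarization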
TRPC4 sel inh 2: second selectivity test of TRPC6 inhibitors: effect on mouse TRPC4; inhibition, % at 10 µM; shares compounds with TRPC6 inhibitor; AID 2776; HEK293 TRPC4/MOR, membrane potential dye fluorescence; channel activated by saturating DAMGO dose; actives 42% (n = 920);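 active = compounds whose fluorescence signal differed from control wells by over 3 SD, either direction, in both duplicate plates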
TRPC4 spec: selectivity of TRPC6 inhibitors: effect on mouse TRPC4 | shares compounds with TRPC6 inhibitor | HEK293 TRPC4/mu-opioid, membrane potential fluorescence | activity change, negative = inhibition, % at 10 µM | actives 61% (n = 920) | AID 2777;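 active = rise or fall in signal beyond 3 SD of buffer-only wells in both replicate plates, either sign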;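 also: integrated kinetic ratio of fluorescence range over baseline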
HEK293 MPD ctr 2-1: second counter-screen for TRPC6 inhibitors: parental HEK293 cells; shares compounds with TRPC6 inhibitor; parental HEK293 membrane potential dye fluorescence; maximal acetylcholine challenge after compound addition; signal change vs control, % at 10 µM; actives 31% (n = 920);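 active = membrane potential signal moving either way by over 3 SD of the maximum-effect control, in both duplicate plates, meaning non-specific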
HEK293 MPD ctr-1: checks TRPC6 inhibitor effects in parental HEK293 cells. shares compounds with TRPC6 inhibitor. parental HEK293 membrane potential dye fluorescence. membrane potential signal change, % at 10 µM. actives 60% (n = 920);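 active = membrane potential signal shifting up or down by more than 3 SD of buffer-only wells, on both duplicate plates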
HEK293 MPD ctr-2: counter-screen for TRPC6 modulators: effect in parental HEK293 cells. shares compounds with TRPC6 inhibitor. membrane potential dye fluorescence. membrane potential signal change, % at 10 µM. actives 51% (n = 2,400);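 active = membrane potential signal moves up or down beyond 5 SD from buffer-only wells, on both duplicate plates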
HEK293 MPD ctr 2-2: second counter-screen for TRPC6 modulators: effect in parental HEK293 cells. shares compounds with TRPC6 inhibitor. membrane potential dye fluorescence; after compound, maximal acetylcholine stimulation. inhibition, % at 10 µM. actives 14% (n = 2,400);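 active = membrane potential signal drops by more than 5 SD from the mean control signal, in both duplicate plates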
TRPC4 ctr mod: mouse TRPC4 off-target activity of TRPC6 modulators. shares compounds with TRPC6 inhibitor. HEK293 TRPC4/mu-opioid, membrane potential fluorescence. percent change from control (negative = decrease, positive = increase), % at 10 µM. actives 69% (n = 2,400). AID 488927;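 active = membrane potential signal moved up or down beyond 5 SD of buffer control wells, in both duplicate plates, actives on both sides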
TRPC4/MOR inh 2: second selectivity test of TRPC6 modulators against mouse TRPC4; shares compounds with TRPC6 inhibitor; HEK293 TRPC4/mu-opioid, membrane potential dye fluorescence; stimulated with maximal-effect DAMGO; inhibition, % at 10 µM; actives 55% (n = 2,400);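 active = drop in membrane potential signal beyond 5 SD of the control wells in both duplicate plates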;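 also: TRPC4 counter screen for TRPC6 hits run under conditions tuned for TRPC6 not TRPC4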
TRPC6 inh conf: confirmation of mouse TRPC6 inhibitors | shares compounds with TRPC6 inhibitor | HEK293-TRPC6, membrane potential dye, ACh-evoked depolarization | inhibition, % at 10 µM | actives 43% (n = 3,300) | AID 488960;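 active = fluorescence ratio falls more than 5 SD below the full-stimulation control mean, in both duplicate runs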;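 also: integrated fluorescence ratio of peak minus minimum over baseline after agonist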
TRPC6 act confirm: confirmation of mouse TRPC6 activators; actives 11% (n = 2,800); HEK293-TRPC6 membrane potential dye fluorescence, FDSS; AID 488961; shares compounds with TRPC6 inhibitor; activation, % at 10 µM;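 active = ratio signal rise beyond 5 SD above unstimulated control wells' mean, seen in both duplicate runs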
Each line names hits and unclear results; the compound was inactive in the other large screens (follow-up assays come after a bar, where shown).

Cc1c(C)n(Cc2ccccc2)c2ccc(C(=O)OCCCN(C)C)cc12	TRPC6 inhibitor -8.51 | TRPC4 sel inh 2 33.5% | TRPC4 spec inactive | HEK293 MPD ctr 2-1 inactive | HEK293 MPD ctr-1 inactive | TRPC6 inh conf 74.5% | TRPC6 act confirm inactive
CN(C)C=Nc1ncc2c3ccccc3n(Cc3ccccc3)c2c1C#N	none
O=[N+]([O-])c1ccc(N=Nc2c(Cl)cc(O)cc2Cl)cc1	TRPC6 inhibitor -9.6 | TRPC4 sel inh 2 27% | TRPC4 spec 5.7% | HEK293 MPD ctr 2-1 -26% | HEK293 MPD ctr-1 inactive | TRPC6 inh conf 114% | TRPC6 act confirm inactive
C#CC1CCCCC1NC(=O)Nc1cnccc1C(F)(F)F (configuration not stated)	none
CCSc1nc(-c2ccccc2)c(C#N)c(=O)[nH]1	none
COc1cccc(OCC(O)CNC(=O)c2oc3ccc(C)cc3c2C)c1 (configuration not stated)	none
COc1cc(/C=C(\C#N)c2ccccn2)cc(OC)c1O	TRPC6 act 14, TRPC6 inhibitor -5.1 | HEK293 MPD ctr-2 458% | HEK293 MPD ctr 2-2 72% | TRPC4 ctr mod 66% | TRPC4/MOR inh 2 inactive | TRPC6 inh conf 46% | TRPC6 act confirm 146%
Cc1ccc(-n2nc(C)cc2Nc2ncc(Cl)cc2Cl)cc1	none
Cc1c(C)n(CCN(C)C)c2ccc(C(=O)OCCN(C)C)cc12	TRPC6 inhibitor -7.08 | HEK293 MPD ctr-2 -153.0% | HEK293 MPD ctr 2-2 inactive | TRPC4 ctr mod -31.5% | TRPC4/MOR inh 2 75.0% | TRPC6 inh conf 56.5% | TRPC6 act confirm inactive
NC(=O)/C(=C/c1cccnc1)NC(=O)c1ccccc1	none
CC(C)c1cc(C(=O)N2CCCC(Nc3ccc(F)cc3)C2)nc(N)n1 (configuration not stated)	TRPC6 inhibitor -5.93 | HEK293 MPD ctr-2 inactive | HEK293 MPD ctr 2-2 inactive | TRPC4 ctr mod inactive | TRPC4/MOR inh 2 inactive | TRPC6 inh conf inactive | TRPC6 act confirm inactive
CCN(CC)c1ccc(NC(=O)C2CCCC2)cc1	TRPC6 inhibitor -5.77 | HEK293 MPD ctr-2 inactive | HEK293 MPD ctr 2-2 inactive | TRPC4 ctr mod inactive | TRPC4/MOR inh 2 inactive | TRPC6 inh conf inactive | TRPC6 act confirm inactive
